System: MS2 coat protein
Test: apparent Kd, MS2 coat protein; higher = weaker binding; RNA-MaP array; FMN 200 µM where present
Method in brief: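 The titrant was SNAP-549-labelled MS2 coat protein, run from 0.7 or 1.5 nM in doubling steps to 3 µM. It was applied to designs transcribed by stalled E. coli RNA polymerase on Illumina sequencing-chip clusters, without ligand first and then with constant ligand, in 100 mM Tris-HCl pH 7.5, 80 mM KCl, 4 mM MgCl2, BSA, DTT, yeast tRNA and Tween-20. The apparent Kd is the median of filtered per-cluster binding-curve fits, with green signal normalised to red-channel RNA signal and control-cluster median Fmax.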

[1] = designed as: OFF switch for flavin mononucleotide, no ligand
[2] = ligand present: flavin mononucleotide, designed as: OFF switch for flavin mononucleotide
[3] = designed as: ON switch for flavin mononucleotide, no ligand
[4] = ligand present: flavin mononucleotide, designed as: ON switch for flavin mononucleotide

| Sequence | apparent Kd [1] | apparent Kd [2] | apparent Kd [3] | apparent Kd [4] |
| --- | --- | --- | --- | --- |
| AUGUGACAUGAGGAUCACCCAUGUAAGGAUAUAUGACUAAGGACUUCCUUGGUAGCGCGUAGAAGGUACGUGAA | 0.0196 µM | 0.02 µM | – | – |
| GAAAUACAUGAGGAUCACCCAUGUGAGGAUAUGCUAUGGAAAUAAAAAAUAAAACAUAGCAGAAGGUACAAAAG | 0.0715 µM | 0.106 µM | – | – |
| CCAUAUAGGUAGGAUAUCGAUUUUAAUUAAUAUCGAGAAGGGUCAACAUGAGGAUCACCCAUGUCAGCAUGUAC | 0.0804 µM | 0.0755 µM | – | – |
| AAAAAACAUGAGGAUCACCCAUGUGAGGAUAUGAUGCGAAUAAAGAAAGAAGAAAGCAUCAGAAGGCACACCUA | 0.0501 µM | 0.0839 µM | – | – |
| AAACAUGUCCGAGGAUAUCUGGAAACAUUUUCAAGAGAAGGCGGACAUGAGGAUCACCCAUGUCUCUCCUCAUCCAAUCCAAGU | 0.00936 µM | 0.0464 µM | – | – |
| ACAUGAGGAUCACCCAUGUGAUGAUCUCCCAUGUUAUAUUUCAGAAGGCUCGCGUGUUUGAUGAGAGAGGAUAUGGAAUAUACG | 0.325 µM | 0.272 µM | – | – |
| GGAUGAGAAACUCAUCCAAUUCGAACAUGAGGAUCACCCAUGUAGGAUAUGCUACUCAAAGAGUAGCAGAAGGACAUGUGCCUU | 0.025 µM | 0.189 µM | – | – |
| AUAUCUUAUGAGAAGGCGAUCAUGAAACAUGAUCGAGGAUAUCAUGUAAACAUGAGGAUCACCCAUGUAUGGGUAUUAUGGUAU | – | – | 0.0894 µM | 0.057 µM |
| GAAAACAGAGGAUAUACAUAAGCUAGACGAAAGUCUAGCAAACAUGAGGAUCACCCAUGUAGAAGGCUGAAGAA | 0.0376 µM | 0.0363 µM | – | – |
| AGAUCAUCAGGAUAUACAUGGGUGAAAAAAGUAUAUCCACUACAUGAGGAUCACCCAUGUAGAAGGGAUGAUCA | 0.0173 µM | 0.0151 µM | – | – |
| GAACCUCUUGUGAGGAUAUGCUGUUGAACGAGCUUGCAGAAGGCACAUGAGGAUCACCCAUGUCUCUUCUGGGU | 0.0204 µM | 0.0283 µM | – | – |
| AGAAAACAUGAGGAUCACCCAUGUGAGGAUAUCGAUGUCCAAAAAAAAGUGCGGGACUCGAGAAGGCACUUGGA | 0.0286 µM | 0.0376 µM | – | – |
| AGAUUUGUACAUGAGGAUCACCCAUGUUAAUAGGUGUUUGUCAGAAGGCAUUAAUAGAGAUUUAAUGAGGAUAUGAAUUUACAA | – | – | 0.0583 µM | 0.0289 µM |
| UUACCUUAUGAGAAGGCGAUCAUGAAACAUGAUCGAGGAUAUCAUGUAAACAUGAGGAUCACCCAUGUAUGGGUAUUAUGGUAC | – | – | 0.0866 µM | 0.0278 µM |
| GUCGGAAACGACAAAAGUAGCAUAGGAGAAGGCAUGUCAAAGACAUGAGGAUCACCCAUGUAGCAUGAGGAUAUCCUAUGCUAC | – | – | 0.00524 µM | 0.00497 µM |
| CUGUUGGGCUCAGGAUAUCGGGUUUAACAUGAGGAUCACCCAUGUCGUCUGCGAAAGCAGAAUCACGAGAAGGGAGACCAGCGA | – | – | 0.0134 µM | 0.00753 µM |
| ACGCCAAUCGAGAAGGGCCCAUGUGCUACGUCGGCAGGAUAUCGACAUGAGGAUCACCCAUGUUGGCGAUCCUUUUUGGCUAAC | 0.147 µM | 0.212 µM | – | – |
| GCCGGAGAAGGAUAUACAUGAGGAUCACCCAUGUUCUUGGGCGAAAUAAAUUCCUAGAGUAGAAGGUCUAGGCA | 0.0187 µM | 0.0415 µM | – | – |
| AAAACAUGAGGAUCACCCAUGUAAAGUUCGGUUAAUAGAGGUGAGGAUAUACUAAAUUUUGGGUGGUAGAAGGCACUGGGUACA | – | – | 0.122 µM | 0.105 µM |
| AUGUGGUUCCCGGCCGUCGUGUACGAGGAUAUCCUCGAACAUGAGGAUCACCCAUGUAACGUUGUGGAGAAGGCGUACGCUCGG | – | – | 0.0313 µM | 0.00548 µM |
